Assay results from ChEMBL document CHEMBL1129435, “Acyclic nucleotide analogs derived from 8-azapurines: synthesis and antiviral activity” (J Med Chem, 1996).
Values after ≈ are worked out from the molar mass of the structure shown.

Legend:
[1] = tested on: Moloney murine sarcoma virus; assay: Compound was tested for anti-retroviral activity against moloney murine sarcoma virus (MSV) in murine C3H/3T3 embryo fibroblast cell culture; type: functional, organism-based
How it was run: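 C3H/3T3 fibroblasts were seeded at 5 × 10⁵ cells/mL. After 24 h they were infected with 80 focus-forming units of MSV for 90-120 min at 37 °C; the virus came from tumours induced by intramuscular inoculation of 3-day-old NMRI mice. The medium was then replaced with fresh medium containing various compound concentrations. Transformation was scored microscopically after 6 days.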

[2] = tested on: Human immunodeficiency virus 1; assay: Inhibition of human immunodeficiency virus-1 (HIV-1) induced cytopathicity in CEM cells; type: functional, organism-based; conditions: Human immunodeficiency virus 1, CCRF-CEM
How it was run: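 CEM cells (~3 × 10⁵ cells/mL) were infected with HIV-1(IIIB) at 100 CCID50 per µL. Infected cells were plated with compound dilutions and incubated 4 days at 37 °C. Giant cell formation was then examined microscopically.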

[3] = tested on: Human immunodeficiency virus 2; assay: Inhibition of human immunodeficiency virus-2 (HIV-2) induced cytopathicity in CEM cells; type: functional, organism-based; conditions: Human immunodeficiency virus 2, CCRF-CEM
[4] = Antiviral activity against herpes simplex virus-1 KOS in E6SM cell culture; type: functional, cell-based; conditions: Human alphaherpesvirus 1, E6SM
How it was run: (§1)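 Confluent cell monolayers in microtiter trays were inoculated with 100 CCID50 of virus. After 1 h adsorption the residual virus was removed. Cells were then incubated with serial compound concentrations (400, 200, 100, ... µg/mL). Cytopathicity was scored once it was complete in untreated infected controls. The value is the 50% inhibitory concentration, or the concentration reducing plaque formation by 50%, in µg/mL.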

Human alphaherpesvirus 1 = assay: Antiviral activity against thymidine kinase deficient herpes simplex virus-1 HSV-1 TK- B2006 strain in E6SM cell culture; type: functional, organism-based; conditions: Human alphaherpesvirus 1, E6SM; how it was run: as §1
[5] = Antiviral activity against thymidine kinase deficient herpes simplex virus-1 HSV-1 TK- VMW-1837 strain in E6SM cell culture; type: functional, cell-based; conditions: Human alphaherpesvirus 1, E6SM; how it was run: as §1
Vaccinia virus = assay: Antiviral activity against vaccinia virus (VV) in E6SM cell culture; type: functional, organism-based; conditions: Orthopoxvirus vaccinia
Human alphaherpesvirus 2 = assay: Antiviral activity in herpes simple virus-2 (HSV-2) Lyons strain in E6SM cell culture; type: functional, organism-based; conditions: Human alphaherpesvirus 2, E6SM; how it was run: as §1
Human alphaherpesvirus 3 [6] = assay: Antiviral activity in TK+ varicella zoster virus (VZV) YS strain in HEL cell culture; type: functional, organism-based; conditions: Human alphaherpesvirus 3, HEL
Human betaherpesvirus 5 = assay: Antiviral activity against cytomegalovirus (CMV) AD169 strain in HEL cell culture; type: functional, organism-based; conditions: Human betaherpesvirus 5, HEL; how it was run: as §1
Cytomegalovirus = assay: Antiviral activity against cytomegalovirus (CMV) Davis strain in HEL cell culture; type: functional, organism-based; conditions: Human betaherpesvirus 5, HEL; how it was run: as §1
Human alphaherpesvirus 3 [7] = assay: Antiviral activity in TK+ varicella zoster virus (VZV) 07/1 strain in HEL cell culture; type: functional, organism-based; conditions: Human alphaherpesvirus 3, HEL
Human alphaherpesvirus 3 [8] = assay: Antiviral activity in TK+ varicella zoster virus (VZV) OKA strain in HEL cell culture; type: functional, organism-based; conditions: Human alphaherpesvirus 3, HEL
[9] = tested on: Human immunodeficiency virus 1; assay: Inhibition of human immunodeficiency virus-1 (HIV-1) induced cytopathicity in human MT-4 cells; type: functional, organism-based; conditions: Human immunodeficiency virus 1, MT4
How it was run: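 MT-4 cells (~4 × 10⁵ cells/mL) were infected with HIV-1(IIIB) at 100 CCID50 per µL. Infected cells were seeded into wells containing compound dilutions and incubated 5 days at 37 °C. Viable cells were then counted by trypan blue exclusion in a blood cell counting chamber.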

SMILES | IC50 [1] [µg/mL] | IC50 [2] [µg/mL] | IC50 [3] [µg/mL] | IC50 [4] [µg/mL] | IC50 (Human alphaherpesvirus 1) [µg/mL] | IC50 [5] [µg/mL] | IC50 (Vaccinia virus) [µg/mL] | IC50 (Human alphaherpesvirus 2) [µg/mL] | IC50 (Human alphaherpesvirus 3 [6]) [µg/mL] | IC50 (Human betaherpesvirus 5) [µg/mL] | IC50 (Cytomegalovirus) [µg/mL] | IC50 (Human alphaherpesvirus 3 [7]) [µg/mL] | IC50 (Human alphaherpesvirus 3 [8]) [µg/mL] | IC50 [9] [µg/mL]
C[C@H](Cn1nnc2c(O)nc(N)nc21)OCP(=O)(O)O | 0.43 (≈ 1.41 µM) | 2 (≈ 6.57 µM) | 2 (≈ 6.57 µM) | 20 (≈ 65.7 µM) | > 100 | 20 (≈ 65.7 µM) | > 100 | 20 (≈ 65.7 µM) | 28 (≈ 92 µM) | 50 (≈ 164 µM) | 35 (≈ 115 µM) | 20 (≈ 65.7 µM) | 40 (≈ 131 µM) | 2.42 (≈ 7.96 µM)
Nc1nc(N)c2nnn(C[C@@H](CO)OCP(=O)(O)O)c2n1 | 1 (≈ 3.13 µM) | > 100 | > 100 | 20 (≈ 62.7 µM) | 20 (≈ 62.7 µM) | 40 (≈ 125 µM) | 20 (≈ 62.7 µM) | 40 (≈ 125 µM) | 6 (≈ 18.8 µM) | 100 (≈ 313 µM) | 100 (≈ 313 µM) | 6 (≈ 18.8 µM) | 9 (≈ 28.2 µM) | > 100
Nc1nc(N)c2nnn(C[C@@H](CF)OCP(=O)(O)O)c2n1 | 14.9 (≈ 46.4 µM) | 50 (≈ 156 µM) | 50 (≈ 156 µM) | > 400 | > 400 | > 400 | > 400 |  | > 50 | > 50 | > 50 | > 50 | > 50 | 
Nc1ncnc2nn(C[C@H](O)CO)nc12 | > 100 | > 100 | > 100 | > 200 |  |  |  |  |  | > 100 |  |  | > 40 | 
Nc1nc(O)c2nn(CCOCP(=O)(O)O)nc2n1 | > 40 | > 100 | > 100 | > 400 | > 400 | > 300 | 150 (≈ 517 µM) | > 300 | 40 (≈ 138 µM) | > 100 | > 40 | > 40 | 40 (≈ 138 µM) | > 100
Nc1nc(N)c2nn(C[C@@H](CF)OCP(=O)(O)O)nc2n1 | > 200 | > 100 | > 100 | > 400 | > 400 | > 400 | > 400 |  | > 50 | > 50 | > 50 | > 50 | > 50 | 
Nc1ncnc2nn(CCOCP(=O)(O)O)nc12 | > 100 |  |  | > 400 | > 400 | > 400 | > 400 | > 400 | > 100 | > 100 | > 100 | > 100 | > 100 | > 100
Nc1ncnc2c1nnn2C[C@H](O)CO | > 100 | > 100 | > 100 | > 200 |  |  |  |  | > 40 | > 100 |  | > 40 | > 40 | 
C[C@H](Cn1nc2ncnc(N)c2n1)OCP(=O)(O)O | 2.9 (≈ 10.1 µM) | > 100 | > 100 | 150 (≈ 520 µM) | 150 (≈ 520 µM) | 100 (≈ 347 µM) | > 400 | 100 (≈ 347 µM) | 5 (≈ 17.3 µM) | > 40 | > 40 | 5 (≈ 17.3 µM) | 10 (≈ 34.7 µM) | > 100
C[C@H](Cn1nc2nc(N)nc(N)c2n1)OCP(=O)(O)O | 28.4 (≈ 93.7 µM) | > 100 | > 100 | > 100 | 200 (≈ 660 µM) | > 200 | > 100 | > 200 | > 50 | > 50 | > 50 | > 50 | > 50 | > 100
C[C@H](Cn1nc2nc(N)nc(O)c2n1)OCP(=O)(O)O | > 40 | 20 (≈ 65.7 µM) | 20 (≈ 65.7 µM) | > 100 | > 400 | > 400 | > 400 | > 400 | > 20 | > 50 | > 50 |  | > 20 | 20 (≈ 65.7 µM)
Nc1nc(N)c2nnn(CCOCP(=O)(O)O)c2n1 | 0.75 (≈ 2.59 µM) |  |  | 70 (≈ 242 µM) | 150 (≈ 519 µM) | 150 (≈ 519 µM) | > 400 | 150 (≈ 519 µM) | > 40 | > 40 | > 40 | > 40 | > 40 | 45.8 (≈ 158 µM)
